Bioassay records: PubChem, Broad Institute
DYRK1A inh: Dyrk1A (rat) kinase inhibition | inhibition, % at 12.5 µM | ADP-Glo luminescence, NFATc1 peptide | Q63470 | 0.43% of 310,000 active; in the data active = inhibition above about 50%;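 note: plate controls were vehicle with enzyme for no effect and no enzyme for full effect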
ALR inh: inhibitors of human sulfhydryl oxidase ALR | P55789 | purified ALR, DTT oxidation, H2O2 HRP-luminol luminescence | inhibition, % (test concentration not listed) | 3.8% of 290,000 active | AID 485317;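 active = mean replicate inhibition above about 79%, with every replicate also reaching it, limit read from the data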
Target sequence (P55789 whole entry, looked up): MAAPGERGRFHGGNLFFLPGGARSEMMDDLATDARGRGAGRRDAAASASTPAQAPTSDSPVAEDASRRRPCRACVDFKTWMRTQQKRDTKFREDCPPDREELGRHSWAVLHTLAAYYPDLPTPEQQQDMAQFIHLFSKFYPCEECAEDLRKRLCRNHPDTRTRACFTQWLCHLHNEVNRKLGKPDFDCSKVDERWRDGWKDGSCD
CAL PDZ FP-1: inhibitors of human CAL PDZ peptide binding; Q9HD26; inhibition, % at 24.9 µM; 0.92% of 300,000 active; purified CAL PDZ, TMR-peptide fluorescence polarization, 1 h; AID 602252;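 active = mean inhibition of at least 30% with at least half of replicates also reaching 30%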;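 note: 0% = DMSO neutral control and 100% = excess unlabeled competitor peptide PRC23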
CAL PDZ FP-2: blocks peptide binding to human CAL PDZ domain; Q9HD26; purified CAL PDZ, TMR-peptide fluorescence polarization, 1 h; inhibition, % at 20 µM; 0.02% of 330,000 active;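 active = highest replicate inhibition of at least 40%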;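 note: plate controls were DMSO neutral control wells for no effect and unlabeled competitor peptide control wells for full effect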
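Read-out basis: mP drop reported as inhibition | Assay system: Tagged CAL PDZ protein CerCALP, purified | Benchmarks: Unlabelled peptide for full inhibition, DMSO wells as neutral | Schedule: 1 h incubation at room temperature before polarization reading | Buffer or medium: Sodium phosphate/NaCl buffer pH 7.4 with TCEP, IgG, Thesit | Doses: Single point, 20 µM | Measured by: Fluorescence polarization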
Rtt109 HAT inh: C. albicans Rtt109 histone acetyltransferase inhibition | Q5AAJ8 | purified Rtt109/Vps75, ThioGlo CoA-SH fluorescence, 4 h | inhibition, % at 34.9 µM | 0.16% of 330,000 active | AID 540336;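 active = inhibition of at least 50% in every replicate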
Target sequence (Q5AAJ8 whole entry, looked up): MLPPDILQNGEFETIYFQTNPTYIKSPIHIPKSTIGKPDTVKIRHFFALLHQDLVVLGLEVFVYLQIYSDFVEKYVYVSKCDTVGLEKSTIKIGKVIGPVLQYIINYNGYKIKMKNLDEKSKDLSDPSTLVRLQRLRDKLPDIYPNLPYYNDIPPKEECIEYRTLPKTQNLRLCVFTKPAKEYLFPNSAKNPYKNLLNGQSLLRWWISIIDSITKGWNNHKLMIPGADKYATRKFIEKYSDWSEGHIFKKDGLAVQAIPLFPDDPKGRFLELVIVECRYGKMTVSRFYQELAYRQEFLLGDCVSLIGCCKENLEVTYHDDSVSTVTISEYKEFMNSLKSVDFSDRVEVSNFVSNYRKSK
Numbers without * were called inactive; ? = inconclusive; / = not tested or not shown; + = active, no number. Most compounds without a hit are left out; they make up all but 4.3% or so of the library.

SMILES | DYRK1A inh | ALR inh | CAL PDZ FP-1 | CAL PDZ FP-2 | Rtt109 HAT inh
CN(C)S(=O)(=O)c1ccc(C(=O)NC2CCCc3ccccc32)cc1 (centres undefined) | / | -21.8 | 70.6* | -1.6 | 8.8
CCOCC(=O)Nc1ccc([N+](=O)[O-])cc1C | 0.9 | -4.7 | -5.4 | 0.3 | 5.4
COc1ccc(/C=N/Nc2ccccn2)c(OC)c1OC | / | 98.6* | -0.5 | -0.1 | -6.0
CCOC(=O)c1c(NC(=O)/C=C/C(=O)O)sc(C)c1-c1ccc(C)c(C)c1 | 18.0 | 97.7* | -4.7 | -2.8 | 31.6
O=C(OCC(=O)N1CCN(c2ccccc2)CC1)c1ccc(Cl)nc1 | -0.5 | 97.1* | -2.6 | -1.1 | -3.8
Cc1ccc(C(=O)NCC(=O)NCc2cc(=O)n(C)c(=O)n2C)cc1C | 1.5 | 0.8 | 44.5* | 0.0 | -5.0
CCOc1ccc(S(=O)(=O)N2CCCCC2)cc1NC(=O)CC1OC(=O)c2ccccc21 (centres undefined) | -1.7 | 0.8 | -4.0 | -2.4 | 3.9
CCN1C=C(Cc2ccccc2C)C2=C(C1)C(c1ccccc1C)C(C#N)=C(N)O2 (centres undefined) | 8.5 | -55.9 | / | -0.1 | -0.7
Cn1cc(SCC(=O)Nc2nc3ccccc3s2)c2ccccc21 | -6.1 | 98.1* | -2.9 | -0.2 | -6.2
CCOc1ccc(NC(=O)c2ccc3c(c2)OCCO3)cc1S(=O)(=O)N(CC)CC | 4.5 | -2.8 | -7.3 | -3.7 | 22.2
CC(C)Oc1ccc(Br)cc1/C=N\NC(N)=S | -12.4 | 0.8 | -1.7 | -0.5 | 12.3
CC1(C)CC(=O)C(C(N)=NC(=O)c2ccc([N+](=O)[O-])cc2)=C(O)C1 | -5.5 | 89.3* | -2.9 | -1.5 | -5.3
CCN(CCO)Cc1cc(=O)oc2cc3c(cc12)CCC3 | / | 87.2* | -1.5 | -0.7 | -4.8
CNC(=O)COC(=O)c1cc(-c2ccco2)nc2ccccc12 | 39.2 | 10.4 | 47.5* | -0.6 | -87.7
CCCC[C@@H]1CCCO[C@@](C(=O)NCc2ccc(C)o2)(C(F)(F)F)C1 | 6.9 | 90.3* | 0.4 | 0.1 | 4.3
Cc1c(Cl)cccc1NC(=O)Cn1nc(C)n2cccc2c1=O | 0.0 | 0.7 | 3.0 | -1.7 | 45.7
CC(=O)N(Cc1cc(=O)[nH]c2ccccc12)c1cccc(C)c1 | -3.0 | 0.1 | -5.8 | -1.6 | -13.5
CCN(CC)c1ccc(/C=N/Nc2ccccc2)c(O)c1 | 2.7 | ? | 1.6 | -0.6 | 1.8
C=CCc1cc(C(=O)N2CCCCC2)ccc1O | 0.6 | 10.0 | -1.8 | -2.1 | /
O=C(O)c1cc(-c2ccc(/C=c3\sc4nc5ccc(Br)cc5n4c3=O)o2)ccc1Cl | / | 92.8* | / | / | /
Cc1ccc2[nH]c3ccccc3c(=O)c2c1 | 1.2 | 1.0 | -7.3 | / | 9.7
N#CC1=C(N)N(c2ccccc2)C(c2ccco2)C1(C#N)C#N (centres undefined) | 28.1 | 93.7* | 0.2 | 0.0 | 2.4
CCCC(=O)c1ccc(N2CCC(C)CC2)c(F)c1 | 3.7 | -0.1 | -3.4 | 0.1 | /
COc1ccc(NC(=O)c2ccc(NC(=O)CN(C)CC(=O)Nc3c(C)cccc3C)cc2)cc1 | -11.6 | -6.1 | -2.5 | -3.6 | -2.1
O=c1[nH]c2nc(Cl)nc(Cl)c2[nH]1 | 1.4 | / | 81.4* | -0.7 | 2.3
SMILES | DYRK1A inh | ALR inh | CAL PDZ FP-1 | CAL PDZ FP-2 | Rtt109 HAT inh
CC(=O)Nc1ccc(C(=O)OCC(=O)NC(=O)NC2CCCCC2)cc1 | -3.7 | -1.0 | 86.4* | -1.1 | -3.9
CCCCOc1ccc(CSC(CC(=O)O)C(=O)O)cc1 (centres undefined) | 10.7 | 20.1 | -3.0 | / | -8.4
CC(=O)N(c1cccc(C)c1)C1SC(=O)N(c2ccccc2)C1=O (centres undefined) | -6.8 | 33.6 | -5.3 | -0.9 | -3.4
CCN(CCCNC(=O)CN(C)S(=O)(=O)c1ccc2c(c1)CCC(=O)N2)c1cccc(C)c1 | 1.8 | 96.1* | -3.2 | -1.6 | 6.0
NC(=O)C1CCN(C(=O)CN(C2CCCCC2)S(=O)(=O)c2ccc(F)cc2)CC1 | -5.6 | 5.0 | / | -1.1 | -5.7
O=C(NC(c1ccc(Cl)cc1)c1c(O)ccc2ccccc12)c1ccccc1 (centres undefined) | 0.8 | -1.3 | 1.7 | -2.1 | 41.6
Cc1cc(C)cc(OCC(=O)OCC(=O)Nc2c(C)n(C)n(-c3ccccc3)c2=O)c1 | 11.6 | 13.8 | 0.6 | -1.9 | 11.5
COc1cc(O)c(C(CC(=O)N2CCCC2)c2ccc(N(C)C)cc2)c(OC)c1 (centres undefined) | -11.0 | 98.2* | -1.4 | -2.7 | 0.5
COc1ccc(CCC(C)N2CCOCC2)cc1 (centres undefined) | / | / | -2.9 | -1.3 | 1.4
COc1ccc(OC)c(CCNC(=O)CCc2nnc3ccc(N4CCOCC4)nn23)c1 | / | -0.9 | -2.7 | -1.9 | -14.3
CCc1ccc(NC(=O)c2ccc3nc(N)sc3c2)cc1 | 2.7 | 90.9* | / | -0.2 | 0.8
CCN(CC)CCCn1c2c(c(SCC(=O)Nc3ccccc3Cl)nc1=O)CCC2 | -5.5 | 97.5* | -5.0 | -3.4 | 9.6
CCOC(=O)C1CCN(C(c2ccccn2)c2c(C)[nH]c3ccccc23)CC1 (centres undefined) | -2.5 | 53.7 | -1.0 | -0.4 | 3.4
Cc1ccc(C(=O)Nc2ccc(Nc3ccccc3)cc2)cc1C | 0.4 | 16.4 | -5.8 | -0.1 | 6.6
Cc1[nH]c2ccccc2c1C(=O)C(=O)NCCOc1ccccc1 | 3.9 | -7.2 | 45.9* | -0.6 | 3.1
Cc1ccc(-c2cc(-c3ccc(C)cc3O)[nH]n2)cc1 | -3.5 | 5.4 | -7.2 | / | 5.8
O=C(NN=Cc1ccc(O)cc1)c1ccccc1NS(=O)(=O)c1cccs1 | / | 99.4* | 8.1 | -3.1 | 12.6
CCOC(=O)CNC(=O)CSc1nnc(Cn2cnc3ccccc32)n1C | 4.5 | -3.0 | + | -0.7 | -7.2
O=C(/C=C/c1ccco1)N(Cc1ccc(Cl)cc1)C1CCS(=O)(=O)C1 (centres undefined) | / | -2.0 | / | -1.1 | -6.0
Cc1cccc(C(=O)OCC(=O)NCCCc2ccccc2)c1O | -1.1 | / | 7.5 | -0.9 | -4.7
CC1(C)CC2(CCO1)C(Nc1ccccc1)=NC(=S)N2c1ccccc1 (centres undefined) | / | -0.3 | / | / | /
Cc1ccc2sc(C)cc(=O)c2c1 | -1.1 | / | -6.5 | -0.7 | 2.0
Nc1nnn(CC(=O)N/N=C/C=C/c2ccccc2)n1 | 17.3 | -14.9 | / | -0.1 | 24.4
COC(=O)Cc1nc(Nc2ccccc2)sc1C | / | 99.3* | / | / | /
CC1CCCN(CC(O)COc2ccc(S(=O)(=O)N3CCCC3)cc2[N+](=O)[O-])C1 (centres undefined) | 3.4 | / | 1.5 | -1.3 | -2.3
SMILES | DYRK1A inh | ALR inh | CAL PDZ FP-1 | CAL PDZ FP-2 | Rtt109 HAT inh
O=C(CCc1ccc(O)cc1)N/N=C/c1coc2ccccc2c1=O | / | 78.9* | / | / | /
CC(OC(=O)Cc1n[nH]c(=O)c2ccccc12)C(=O)Nc1ccc(F)cc1 (centres undefined) | -0.9 | -0.8 | -0.7 | -0.7 | -3.8
CC(=O)Nc1ccc(NC(=O)COC(=O)c2c(C)nn(-c3ccccc3)c2C)cc1 | -0.8 | 93.6* | -5.9 | -1.9 | 28.4
CCOC(=O)CC(=O)Nc1nc2ccccc2s1 | 7.2 | / | 5.2 | -2.2 | -10.8
Cc1nc2sc(C(=O)Nc3ccccc3)c(N)c2c(C)c1[N+](=O)[O-] | -8.0 | -11.9 | -7.0 | -1.8 | -0.1
COc1ccc(NC(=O)Cn2cnc3sc(C)c(S(=O)(=O)N4CCOCC4)c3c2=O)cc1Cl | -5.7 | / | -3.6 | -2.3 | -3.2
